The results in this text go back to ChEMBL document CHEMBL4145461, “Novel non-sulfonamide 5-HT6 receptor partial inverse agonist in a group of imidazo[4,5-b]pyridines with cognition enhancing properties” (Eur J Med Chem, 2018).

For data set [1], the target named is D(3) dopamine receptor (Homo sapiens) (UniProt P35462). As to the kind of experiment: Displacement of [3H]methyl-spiperone from recombinant human dopamine D3 receptor at 1 uM after 60 mins by scintillation counting relative to control.
In data set [2] the target is 5-hydroxytryptamine receptor 2A (Homo sapiens, UniProt P28223). As to the kind of experiment: Displacement of [3H]-Ketanserin from human 5HT2AR expressed in CHO-K1 cell membranes after 1.5 hrs by microbeta counting method. The essentials:
(§1)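 HEK293 (5-HT1A, 5-HT6, 5-HT7b, D2L) or CHO-K1 (5-HT2A) membranes, all Tris–HCl with 4 mM MgCl2 plus receptor-specific EDTA/pargyline/ascorbate (D2L adds NaCl, KCl, CaCl2). Nonspecific binding: 10 μM 5-HT (5-HT1A, 5-HT7), chlorpromazine (5-HT2A), methiothepine (5-HT6), haloperidol (D2L). Triplicate, 7–8 concentrations (10⁻¹¹–10⁻⁴ M), filtration; Ki via Cheng–Prusoff, mean of three experiments.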

The target in another data set is Cytochrome P450 3A4 (Homo sapiens, UniProt P08684). Put plainly: Inhibition of CYP3A4 (unknown origin) at 0.025 to 25 uM after 2 hrs by firefly luciferase-luminescence based P450-glo assay. The class given is ADME. The essentials: (§2)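 Recombinant CYP3A4 or CYP2D6 incubated 2 h with test compound (0.025–25 μM final) and an isoform-specific luciferin derivative. Firefly luciferase then added, and luminescence is proportional to D-luciferin formed. Reference inhibitors: ketoconazole (CYP3A4) and quinidine (CYP2D6, 0.1–100 nM).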

Data set [3] in a line: Tmax in Wistar rat at 10 mg/kg, po administered as single dose by LC/MS analysis. The format is ADME, organism-based. As to conditions: in vivo; call rule not given here. The essentials:
(§3)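 Male Wistar rats (229–272 g), fasted 16 h before and 4 h after dosing, given 10 mg/kg orally in water. Four rats per time point at 15 min, 30 min, 1, 2, 4 and 8 h. Plasma (K3EDTA) and brain homogenate collected and analysed by LC-MS/MS.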

The target of the next data set is hERG (KCNH2) (Homo sapiens, UniProt Q12809). As to the kind of experiment: Displacement of [3H]Dofetilide from recombinant human ERG at 1 uM after 60 mins by scintillation counting relative to control. As to conditions: probe [3H]Dofetilide.
In data set [4] the target is T1, Muscarinic acetylcholine receptor M1 (Homo sapiens) (UniProt P11229).
T1 sequence (whole entry): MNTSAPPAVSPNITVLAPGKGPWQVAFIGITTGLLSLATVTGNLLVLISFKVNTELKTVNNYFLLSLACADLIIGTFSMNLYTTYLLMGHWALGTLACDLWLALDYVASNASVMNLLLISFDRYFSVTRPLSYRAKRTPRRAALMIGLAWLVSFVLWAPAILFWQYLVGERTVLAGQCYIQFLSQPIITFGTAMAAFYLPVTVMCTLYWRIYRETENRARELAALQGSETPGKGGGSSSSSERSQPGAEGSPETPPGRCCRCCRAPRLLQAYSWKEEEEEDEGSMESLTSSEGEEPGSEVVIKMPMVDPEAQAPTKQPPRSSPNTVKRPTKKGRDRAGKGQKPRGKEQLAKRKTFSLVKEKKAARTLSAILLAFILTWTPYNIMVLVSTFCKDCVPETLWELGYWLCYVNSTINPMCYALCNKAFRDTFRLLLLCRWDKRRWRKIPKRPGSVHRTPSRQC
Put plainly: Displacement of [3H]pirenzepine from recombinant human muscarinic M1 receptor at 1 uM after 60 mins by scintillation counting relative to control. (In general: In a radioligand displacement assay an active substance lowers the binding of a labelled ligand.)

The next data set has as its target D(2) dopamine receptor (Homo sapiens, UniProt P14416). As to the kind of experiment: Displacement of [3H]-Raclopride from human dopamine D2L receptor expressed in HEK293 cell membranes after 1 hr by microbeta counting method. Summed up:
(§4)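 HEK293 (5-HT1A, 5-HT6, 5-HT7b, D2L) or CHO-K1 (5-HT2A) membranes, all Tris–HCl with 4 mM MgCl2 plus receptor-specific EDTA/pargyline/ascorbate (D2L adds NaCl, KCl, CaCl2). Nonspecific binding: 10 μM 5-HT (5-HT1A, 5-HT7), chlorpromazine (5-HT2A), methiothepine (5-HT6), haloperidol (D2L). Triplicate, 7–8 concentrations (10⁻¹¹–10⁻⁴ M), filtration; Ki via Cheng–Prusoff, mean of three experiments. Incubation 1 h 37 °C; 5-HT1A 1 h and 5-HT2A 1.5 h, room temperature.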

In data set [5] the target is Histamine H1 receptor (Homo sapiens) (UniProt P35367). As to the kind of experiment: Displacement of [3H]pyrilamine from recombinant human histamine H1 receptor at 1 uM after 60 mins by scintillation counting relative to control.
For data set [6], the target named is T2, Cytochrome P450 2D6 (Homo sapiens, UniProt P10635). Put plainly: Inhibition of CYP2D6 (unknown origin) at 0.025 to 25 uM after 2 hrs by firefly luciferase-luminescence based P450-glo assay. The format is ADME. The essentials:
as §2

Data set [7] addresses Sodium-dependent serotonin transporter (Homo sapiens) (UniProt P31645). As to the kind of experiment: Displacement of [3H]imipramine from recombinant human SERT at 1 uM after 60 mins by scintillation counting relative to control.
In data set [8] the target is T3, 5-hydroxytryptamine receptor 1A (Homo sapiens, UniProt P08908).
T3 sequence (P08908 whole entry): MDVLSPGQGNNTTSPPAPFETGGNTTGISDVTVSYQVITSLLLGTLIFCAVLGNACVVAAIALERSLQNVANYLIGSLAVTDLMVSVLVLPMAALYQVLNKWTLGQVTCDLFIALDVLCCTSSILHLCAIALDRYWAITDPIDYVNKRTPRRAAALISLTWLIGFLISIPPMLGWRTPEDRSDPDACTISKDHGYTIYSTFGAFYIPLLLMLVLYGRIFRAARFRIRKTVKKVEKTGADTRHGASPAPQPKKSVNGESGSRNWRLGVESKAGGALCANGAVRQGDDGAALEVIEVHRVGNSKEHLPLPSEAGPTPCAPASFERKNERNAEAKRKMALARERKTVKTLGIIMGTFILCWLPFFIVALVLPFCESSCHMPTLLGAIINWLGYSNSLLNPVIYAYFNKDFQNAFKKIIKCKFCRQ
As to the kind of experiment: Displacement of [3H]-8-OH-DPAT from human 5HT1AR expressed in HEK293 cell membranes after 1 hr by microbeta counting method. The essentials: as §1

Data set [9] addresses T2, Cytochrome P450 2D6. Put plainly: Induction of CYP2D6 (unknown origin) at 0.025 to 25 uM after 2 hrs by firefly luciferase-luminescence based P450-glo assay. The class given is ADME. The essentials:
as §2

For data set [10], the target named is 5-hydroxytryptamine receptor 7 (Homo sapiens, UniProt P34969). As to the kind of experiment: Displacement of [3H]-5-CT from human 5HT7BR expressed in HEK293 cell membranes after 1 hr by microbeta counting method. Summed up:
as §4

Data set [11] deals with Histamine H3 receptor (Homo sapiens) (UniProt Q9Y5N1). As to the kind of experiment: Displacement of [3H]Nalpha-Me-histamine from recombinant human histamine H3 receptor at 1 uM after 60 mins by scintillation counting relative to control.
A short description of data set [12]: Cmax in Wistar rat at 10 mg/kg, po administered as single dose by LC/MS analysis. The class given is ADME, organism-based. On the set-up: dose 10 mg/kg, route oral. As to conditions: in vivo. The essentials: as §3

T2 sequence (P10635 whole entry): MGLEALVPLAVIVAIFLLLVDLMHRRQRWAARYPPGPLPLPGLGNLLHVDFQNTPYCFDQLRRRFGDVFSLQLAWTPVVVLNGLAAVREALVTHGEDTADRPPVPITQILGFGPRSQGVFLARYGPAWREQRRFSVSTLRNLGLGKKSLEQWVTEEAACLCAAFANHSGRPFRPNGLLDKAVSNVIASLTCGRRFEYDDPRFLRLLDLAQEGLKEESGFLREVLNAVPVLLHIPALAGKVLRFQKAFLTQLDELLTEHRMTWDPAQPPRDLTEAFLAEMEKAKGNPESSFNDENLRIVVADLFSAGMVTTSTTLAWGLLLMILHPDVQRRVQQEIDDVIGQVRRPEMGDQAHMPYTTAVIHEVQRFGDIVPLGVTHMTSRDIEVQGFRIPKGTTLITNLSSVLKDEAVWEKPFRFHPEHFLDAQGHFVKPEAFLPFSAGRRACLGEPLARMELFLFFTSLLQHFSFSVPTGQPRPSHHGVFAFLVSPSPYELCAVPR
Sequence of Sodium-dependent serotonin transporter (Homo sapiens) (P31645 whole entry, looked up): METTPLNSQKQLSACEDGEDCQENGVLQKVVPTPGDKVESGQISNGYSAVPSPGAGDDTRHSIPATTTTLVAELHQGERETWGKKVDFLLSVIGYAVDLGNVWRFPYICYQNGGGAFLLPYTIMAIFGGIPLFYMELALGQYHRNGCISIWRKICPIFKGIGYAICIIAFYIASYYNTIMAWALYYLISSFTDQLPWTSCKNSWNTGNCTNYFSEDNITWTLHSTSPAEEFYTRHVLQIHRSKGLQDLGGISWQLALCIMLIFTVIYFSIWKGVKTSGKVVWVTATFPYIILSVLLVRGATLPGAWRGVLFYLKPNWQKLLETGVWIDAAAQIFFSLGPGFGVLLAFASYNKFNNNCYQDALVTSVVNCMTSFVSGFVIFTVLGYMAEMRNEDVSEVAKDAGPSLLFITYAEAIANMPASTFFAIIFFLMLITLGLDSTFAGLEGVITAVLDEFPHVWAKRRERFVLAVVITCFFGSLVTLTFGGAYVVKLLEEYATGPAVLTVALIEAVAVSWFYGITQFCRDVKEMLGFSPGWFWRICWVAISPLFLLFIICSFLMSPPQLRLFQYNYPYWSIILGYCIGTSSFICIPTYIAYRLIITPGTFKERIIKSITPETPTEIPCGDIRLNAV
Sequence of Cytochrome P450 3A4 (P08684 whole entry, canonical isoform): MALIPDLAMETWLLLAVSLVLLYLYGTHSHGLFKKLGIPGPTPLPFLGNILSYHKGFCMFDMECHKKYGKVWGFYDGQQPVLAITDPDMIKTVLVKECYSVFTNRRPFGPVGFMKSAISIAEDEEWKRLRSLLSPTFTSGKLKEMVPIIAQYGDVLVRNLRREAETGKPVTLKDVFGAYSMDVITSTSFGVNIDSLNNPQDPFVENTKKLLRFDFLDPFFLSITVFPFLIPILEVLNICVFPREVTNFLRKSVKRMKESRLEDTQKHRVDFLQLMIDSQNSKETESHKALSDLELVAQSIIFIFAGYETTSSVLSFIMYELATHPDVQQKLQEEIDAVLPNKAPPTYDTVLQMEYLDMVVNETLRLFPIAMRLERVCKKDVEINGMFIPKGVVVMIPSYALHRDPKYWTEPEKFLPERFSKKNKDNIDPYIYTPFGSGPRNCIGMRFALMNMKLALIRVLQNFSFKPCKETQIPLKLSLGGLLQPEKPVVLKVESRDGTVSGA
Sequence of Histamine H1 receptor (Homo sapiens) (P35367 whole entry): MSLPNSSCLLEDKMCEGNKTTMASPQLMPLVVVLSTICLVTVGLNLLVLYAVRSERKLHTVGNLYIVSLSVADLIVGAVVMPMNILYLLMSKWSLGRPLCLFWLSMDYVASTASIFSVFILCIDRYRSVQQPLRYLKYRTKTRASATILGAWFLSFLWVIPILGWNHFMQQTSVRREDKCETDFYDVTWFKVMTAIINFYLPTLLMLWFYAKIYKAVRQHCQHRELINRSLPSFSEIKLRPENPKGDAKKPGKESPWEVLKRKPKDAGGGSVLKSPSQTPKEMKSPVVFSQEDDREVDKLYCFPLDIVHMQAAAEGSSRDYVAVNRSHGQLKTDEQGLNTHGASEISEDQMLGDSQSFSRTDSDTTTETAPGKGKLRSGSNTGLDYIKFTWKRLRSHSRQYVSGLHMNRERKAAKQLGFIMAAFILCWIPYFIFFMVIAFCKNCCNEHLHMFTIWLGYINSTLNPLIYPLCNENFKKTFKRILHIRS
Sequence of D(3) dopamine receptor (Homo sapiens) (P35462 whole entry): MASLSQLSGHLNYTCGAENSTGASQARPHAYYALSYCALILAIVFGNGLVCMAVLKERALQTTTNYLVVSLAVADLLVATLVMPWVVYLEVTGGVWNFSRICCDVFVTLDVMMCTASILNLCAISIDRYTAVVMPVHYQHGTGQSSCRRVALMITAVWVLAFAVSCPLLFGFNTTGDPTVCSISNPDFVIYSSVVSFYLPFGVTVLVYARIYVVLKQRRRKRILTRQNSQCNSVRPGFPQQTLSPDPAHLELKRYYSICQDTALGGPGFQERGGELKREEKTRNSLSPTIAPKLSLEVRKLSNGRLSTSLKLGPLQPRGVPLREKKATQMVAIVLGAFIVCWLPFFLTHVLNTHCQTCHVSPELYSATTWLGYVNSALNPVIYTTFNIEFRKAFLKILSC
Sequence of Histamine H3 receptor (Homo sapiens) (Q9Y5N1 whole entry): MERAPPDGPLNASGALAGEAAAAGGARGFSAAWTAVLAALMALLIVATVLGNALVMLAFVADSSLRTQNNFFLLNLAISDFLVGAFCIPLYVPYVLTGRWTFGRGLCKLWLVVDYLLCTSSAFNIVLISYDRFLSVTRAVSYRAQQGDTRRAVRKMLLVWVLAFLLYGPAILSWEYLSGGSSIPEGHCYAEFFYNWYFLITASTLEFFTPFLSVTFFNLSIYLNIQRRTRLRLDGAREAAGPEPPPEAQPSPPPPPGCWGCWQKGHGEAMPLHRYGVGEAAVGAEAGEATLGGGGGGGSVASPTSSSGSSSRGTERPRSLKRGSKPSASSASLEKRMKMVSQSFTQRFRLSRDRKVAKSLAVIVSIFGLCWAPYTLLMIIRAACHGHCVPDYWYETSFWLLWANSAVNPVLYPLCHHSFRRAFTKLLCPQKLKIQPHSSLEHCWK
Sequence of 5-hydroxytryptamine receptor 7 (P34969 whole entry): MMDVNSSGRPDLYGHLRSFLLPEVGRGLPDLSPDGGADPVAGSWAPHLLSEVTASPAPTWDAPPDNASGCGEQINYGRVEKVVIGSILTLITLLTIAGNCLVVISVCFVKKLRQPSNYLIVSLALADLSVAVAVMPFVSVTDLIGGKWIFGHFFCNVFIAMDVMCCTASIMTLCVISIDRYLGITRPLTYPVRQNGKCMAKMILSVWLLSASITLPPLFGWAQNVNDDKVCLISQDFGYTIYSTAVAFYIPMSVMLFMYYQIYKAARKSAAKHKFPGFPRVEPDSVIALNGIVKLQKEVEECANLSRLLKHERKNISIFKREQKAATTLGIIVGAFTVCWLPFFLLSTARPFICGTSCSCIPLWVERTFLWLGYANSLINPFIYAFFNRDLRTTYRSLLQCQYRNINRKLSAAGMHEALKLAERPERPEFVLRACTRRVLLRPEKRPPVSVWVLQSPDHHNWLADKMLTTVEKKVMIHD
Sequence of 5-hydroxytryptamine receptor 2A (P28223 whole entry): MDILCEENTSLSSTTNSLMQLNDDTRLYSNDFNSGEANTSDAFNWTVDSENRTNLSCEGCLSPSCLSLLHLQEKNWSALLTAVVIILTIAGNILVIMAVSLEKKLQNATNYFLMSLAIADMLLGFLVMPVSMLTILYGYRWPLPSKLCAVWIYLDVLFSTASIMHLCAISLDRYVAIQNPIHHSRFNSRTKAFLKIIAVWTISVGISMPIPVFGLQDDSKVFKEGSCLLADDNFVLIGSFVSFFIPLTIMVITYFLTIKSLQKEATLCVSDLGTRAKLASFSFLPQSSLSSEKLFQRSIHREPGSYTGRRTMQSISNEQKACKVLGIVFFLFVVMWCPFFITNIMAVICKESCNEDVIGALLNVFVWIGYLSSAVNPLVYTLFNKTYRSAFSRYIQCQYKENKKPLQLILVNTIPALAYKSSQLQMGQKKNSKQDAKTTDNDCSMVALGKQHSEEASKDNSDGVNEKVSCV
Sequence of D(2) dopamine receptor (P14416 whole entry): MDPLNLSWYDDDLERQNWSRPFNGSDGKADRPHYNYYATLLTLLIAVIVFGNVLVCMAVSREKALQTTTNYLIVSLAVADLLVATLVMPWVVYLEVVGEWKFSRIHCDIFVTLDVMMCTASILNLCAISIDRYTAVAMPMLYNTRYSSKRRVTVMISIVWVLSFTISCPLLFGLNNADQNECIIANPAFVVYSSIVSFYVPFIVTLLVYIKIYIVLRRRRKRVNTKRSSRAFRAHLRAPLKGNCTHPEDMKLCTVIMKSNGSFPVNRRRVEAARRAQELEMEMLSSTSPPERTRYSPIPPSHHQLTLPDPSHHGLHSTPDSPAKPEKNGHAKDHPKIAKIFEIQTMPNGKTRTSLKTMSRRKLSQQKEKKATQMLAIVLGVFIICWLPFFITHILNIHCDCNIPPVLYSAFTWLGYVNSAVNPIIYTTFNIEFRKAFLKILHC

Take `CCc1nc2c(N3CCNCC3)ccnc2n1Cc1cccc(F)c1`: the inhibition – broadly, the change of the read-out against control, counted positive when it falls – is 18% in data set [1]; 3% in data set [4]; -4.9% in data set [5]; 1.9% in data set [7]; 1.6% in data set [11]. Further, the Ki – broadly, the dissociation constant of the complex between target and ligand, obtained from inhibition or displacement – in [2] is 0.441 µM; at D(2) dopamine receptor, 3.48 µM; in data set [8], 2.79 µM; in data set [10], 12.3 µM. Moreover, the “inhibition (INH)” value at Cytochrome P450 3A4 and on Cytochrome P450 2D6 [6] was “Not Active” in each case. In data set [3], the Tmax (commonly the time from dosing to the highest level) is 15 min. Also, at hERG (KCNH2), the inhibition at 1 h, 1 µM is -6.1%. The outcome at Cytochrome P450 2D6 [9] was Active. The Cmax – broadly, the peak of the concentration-time curve – in data set [12] turned out to be 140 ng/mL.
